Published values from different studies.
Lines come from different studies, so protocols differ.
Organism: Staphylococcus aureus
Effect on: microbial growth

`O=C(CCCCCCCC[P+](c1ccccc1)(c1ccccc1)c1ccccc1)Nc1ccc(O)c(O)c1.[Br-]` gave an MIC of over 32 µg/mL (broth dilution; ATCC43300 MRSA; 18 h).
`Cc1cc2c([nH]c3ccccc32)c2c1C(=O)C=CC2=O` has an MIC of 64 µg/mL (ATCC29213).
`C/N=C(/NC)c1ccc(NC(=O)/C=C/c2ccc(/C=C/C(=O)Nc3ccc(/C(=N\C)NC)cc3)cc2)cc1` gave an MIC of 2 µg/mL.
For `COc1cccc(OC)c1C(=O)N[C@@H]1C(=O)N2[C@@H]1SC(C)(C)[C@@H]2C(=O)O`, the MIC was 18.8 µM (broth dilution; BAA1707 MRSA; drug-resistant strain).
The MIC of `O=C1NC(=S)N/C1=C\c1ccc(-c2ccc(N(c3ccccc3)c3ccccc3)cc2)cc1` is reported as over 1000 µg/mL (broth dilution; ATCC6538).
The MIC of `CCn1cc(C(=O)O)c(=O)c2cc(F)c(N3CCNCC3)cc21` is reported as 250 µg/mL (MRSA).
The MIC of `CC(=O)Nc1ccc(C(=O)Nc2ccc(C(=O)N[C@@H](CC(N)=O)C(=O)Nc3ccc(C(=O)Nc4ccc(C(=O)Nc5ccc(C(=O)O)cc5)c(O)c4OC(C)C)cc3)cc2)cc1` is reported as 64 µg/mL (ATCC29213).
With `O=[N+]([O-])c1ccc(-c2nc3ccccc3n2Cc2ccccc2)cc1` the MIC was 4 µg/mL (broth dilution; ATCC29213 MSSA).
The MIC of `CCc1cccc(CC)c1NC(=O)N1Cc2[nH]nc(NC(=O)c3ccc(N4CCN(C)CC4)cc3)c2C1` is reported as over 30 µM (NCTC8325).
`CC(C)Oc1c(NC(=O)c2ccc(NC(=O)[C@H](CC(N)=O)NC(=O)c3ccc(-c4nn[nH]c4-c4ccc(C#N)cc4)cc3)cc2)ccc(C(=O)Nc2ccc(C(=O)O)cc2)c1O` has an MIC of over 64 µg/mL (ATCC29213).
`Fc1ccccc1NCc1ccc(Oc2ccccn2)cc1` has an MIC of 1.6 µg/mL.
With `C/C=C(\C)c1cc(O)c(C)c(OC(=O)c2c(C)cc(O)c(Cl)c2O)c1` the MIC was 8 µg/mL (MRSA).
For `Cc1nc(N)sc1-c1ccnc(Nc2ccc(N3CCOCC3)cc2)n1`, the MIC was over 30 µM (NCTC8325).
`O=[N+]([O-])c1ccc(O)c2ncccc12` gave an MIC of 2 µg/mL (broth dilution; ATCC29213).
`CC(C)Oc1c(NC(=O)c2ccc(NC(=O)[C@H](CC(N)=O)NC(=O)c3ccc(NC(=O)c4ccc(C#N)nc4)cc3)cc2)ccc(C(=O)Nc2ccc(C(=O)O)cc2)c1O` has an MIC of 64 µg/mL (ATCC29213).
`C#CCCCCC(=O)NC(C)C` has an MIC of over 100 µM (NCTC8325).
For `CC(C)(O/N=C(\C(=O)N[C@@H]1C(=O)N2C(C(=O)[O-])=C(C[n+]3ccccc3)CS[C@H]12)c1csc(N)n1)C(=O)O`, the MIC was over 128 µg/mL (MRSA; 18 h).
For `Cc1ccc2nc(-c3ccc(F)cc3)[nH]c2c1`, the MIC was 64 µg/mL (broth dilution; ATCC29213 MSSA).
For `O=C1NC(=O)C(Cc2ccc(O)cc2)S1` (centres unmarked), the MIC was over 128 µg/mL.
For `Cc1ccc2nc(-c3c(F)cccc3Cl)[nH]c2c1`, the MIC was 64 µg/mL (broth dilution; ATCC29213 MSSA).
The MIC of `O=C(c1ccc(/C=C/c2n[nH]c3ccccc23)cc1)N1CCNCC1` is reported as over 30 µM (NCTC8325).
`CCOc1ccc(-c2nc3ccc(C)cc3[nH]2)cc1` has an MIC of 128 µg/mL (broth dilution; ATCC29213 MSSA).
`Cc1ccc(C)n1-c1ccc(-c2nnc(-c3ccccc3[N+](=O)[O-])[nH]2)cc1` has an MIC of 8 µg/mL (broth dilution; ATCC11632; 18 h).
For `Clc1ccc(C2(c3ccc(-c4cn[nH]c4)cc3)CCNCC2)cc1`, the MIC was over 30 µM (NCTC8325).
The MIC of `CCC1(C)CC(OC(=O)CSc2nnc(N)[nH]2)C2(C)C(C)CCC3(CCC(=O)C32)C(C)C1O` (centres unmarked) is reported as 0.5 µg/mL.
`CC1(C)S[C@@H]2[C@H](NC(=O)[C@H](N)c3ccccc3)C(=O)N2[C@H]1C(=O)O` has an MIC of 16 µg/mL (broth dilution; 16162).
The MIC of `C/C(=C\c1ccc(O)cc1)C(=O)Nc1ccc(C(=O)N[C@@H](CC(N)=O)C(=O)Nc2ccc(C(=O)Nc3ccc(C(=O)Nc4ccc(C(=O)O)cc4)c(O)c3OC(C)C)cc2)cc1` is reported as 0.25 µg/mL (ATCC29213).
`C[C@@H]1CCN(C(=O)CC#N)C[C@@H]1N(C)c1ncnc2[nH]ccc12` gave an MIC of over 30 µM (NCTC8325).
The MIC of `O=C(O)CN1C(=O)/C(=C/c2c3ccccc3c(-c3ccc(N(c4ccccc4)c4ccccc4)cc3)c3ccccc23)NC1=S` is reported as over 1000 µg/mL (broth dilution; ATCC43300).
`CC(=O)NCN1N=C(C)C(=NNn2c(-c3ccccc3)nc3ccccc3c2=O)C1=O` has an MIC of 59.9 µM (broth dilution; 24 h).
`CN[C@H](CC(C)C)C(=O)N[C@H]1C(=O)N[C@@H](CC(N)=O)C(=O)N[C@H]2C(=O)N[C@H]3C(=O)N[C@H](C(=O)N[C@H](C(=O)O)c4cc(O)cc(O)c4-c4cc3ccc4O)[C@H](O)c3ccc(c(Cl)c3)Oc3cc2cc(c3O[C@@H]2O[C@H](CO)[C@@H](O)[C@H](O)[C@H]2O[C@H]2C[C@](C)(N)[C@H](O)[C@H](C)O2)Oc2ccc(cc2Cl)[C@H]1O` has an MIC of 1 µg/mL (broth dilution; ATCCBAA44).
`Cc1ccc2nc(-c3ccc([N+](=O)[O-])cc3)[nH]c2c1` gave an MIC of 128 µg/mL (broth dilution; ATCC29213 MSSA).
`Cc1cc(C)n(C(=O)c2ccc(-n3c(C)ccc3C)cc2)n1` gave an MIC of 125 µg/mL (broth dilution; ATCC11632; 18 h).
For `CNc1cccc2cc(C(=O)NCCc3cccc(C(=O)O)c3)c(=O)[nH]c12`, the MIC was over 64 µg/mL (ATCC29213).
For `C/C=C(\C)c1cc(OC(=O)c2c(C)c(Cl)c(O)c(Cl)c2O)c(C)c(O)c1C(=O)O`, the MIC was 64 µg/mL (broth dilution; MRSA).
`O=C1NC(=S)N/C1=C\c1ccc(-c2ccc(N(c3ccccc3)c3ccccc3)cc2)c2ccccc12` gave an MIC of over 1000 µg/mL (broth dilution; ATCC25923).
`CCCCCCC#Cc1cncc(-c2nnc(SCc3ccc([N+](=O)[O-])o3)n2C2CC2)c1` has an MIC of at least 20 µg/mL (MRSA; drug-resistant strain).
For `CC(=O)Nc1nc(C)c(-c2ccc(Cl)c(S(=O)(=O)NCCO)c2)s1`, the MIC was over 30 µM (NCTC8325).
`COc1c(C)c(OC)c(C(=O)/C=C/c2ccccc2)c(OC)c1C` has an MIC of 5000 µg/mL (broth dilution; ATCC25923).
`Cc1ccccc1NCc1ccc(Oc2ccccn2)cc1` gave an MIC of 1.6 µg/mL.
The MIC of `Cc1cc(Nc2nc(N[C@@H](C)c3ccc(F)cc3)c(C#N)cc2F)n[nH]1` is reported as 30 µM (NCTC8325).
